Measurements reported in ChEMBL document CHEMBL4411315, “Discovery of Novel Dual Histone Deacetylase and Mammalian Target of Rapamycin Target Inhibitors as a Promising Strategy for Cancer Therapy” (J Med Chem, 2019).
Calls of active or inactive are those of the source. The rule behind the calls is not given here.

Legend:
MV4-11 [1] = test: Cell cycle arrest in human MV4-11 cells assessed as accumulation at G2/M phase at 10 nM after 24 hrs by propidium iodide/RNase staining-based FACS analysis (reference value: 18.79%); format: functional
MM1.S [2] = test: Induction of apoptosis in human MM1S cells assessed as early apoptotic cells at 10 nM after 48 hrs by Annexin V-FITC/propidium iodide staining-based flow cytometric analysis (reference value: 0.38%); format: functional
MV4-11 [3] = test: Induction of apoptosis in human MV4-11 cells assessed as viable cells at 40 nM after 48 hrs by Annexin V-FITC/propidium iodide staining-based flow cytometric analysis (reference value: 84.1%); format: functional; details: MV4-11, 48 h, read-out: Activity
MV4-11 [4] = test: Induction of apoptosis in human MV4-11 cells assessed as viable cells at 320 nM after 48 hrs by Annexin V-FITC/propidium iodide staining-based flow cytometric analysis (reference value: 84.1%); format: functional; details: MV4-11, 48 h, read-out: Activity
MM1.S [5] = test: Induction of apoptosis in human MM1S cells assessed as early apoptotic cells at 80 nM after 48 hrs by Annexin V-FITC/propidium iodide staining-based flow cytometric analysis (reference value: 0.38%); format: functional
MV4-11 [6] = test: Induction of apoptosis in human MV4-11 cells assessed as necrotic cells at 20 nM after 48 hrs by Annexin V-FITC/propidium iodide staining-based flow cytometric analysis (reference value: 0.17%); format: functional
[7] = molecular target: PI3-kinase p110-alpha/p85-alpha (Homo sapiens) (UniProt P27986+P42336); test: Inhibition of recombinant human full length N-terminal His-tagged/untagged p110alpha/p85alpha expressed in baculovirus expression system at 100 nM using PIP2 as substrate after 1 hr by Kinase-Glo reagent-based assay relative to control
Procedure, shortened: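 PI3Kα (p110α/p85α) incubated with PIP2 substrate and ATP in kinase buffer for 1 h at room temperature. Kinase-Glo reagent was then added for 15 min before luminescence read-out. Inhibition rate at 100 or 1000 nM is the mean of at least two experiments.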

MV4-11 [8] = test: Induction of apoptosis in human MV4-11 cells assessed as viable cells at 80 nM after 48 hrs by Annexin V-FITC/propidium iodide staining-based flow cytometric analysis (reference value: 84.1%); format: functional; details: MV4-11, 48 h, read-out: Activity
[9] = Toxicity against NOD/SCID mouse xenografted with human MV4-11 cells assessed as effect on body weight at 10 mg/kg, iv administered every 2 days for 6 days; format: organism-based; details: in vivo
Procedure, shortened: (§1)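 MV4-11 cells (10^7 in 100 μL serum-free IMDM) were injected s.c. into the right flank of female NOD/SCID mice aged 5-6 weeks. Groups of 6 were randomised at 100-200 mm3. Dosing was i.v. every 2 days in physiological saline containing 2.5% DMSO and 10% cyclodextrin, pH 9. Tumours were measured by caliper every 2 days. Survivors were counted.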

MM1.S [10] = test: Induction of apoptosis in human MM1S cells assessed as late apoptotic cells at 320 nM after 48 hrs by Annexin V-FITC/propidium iodide staining-based flow cytometric analysis (reference value: 0.42%); format: functional
[11] = molecular target: Serine/threonine-protein kinase mTOR (Homo sapiens, UniProt P42345); test: Inhibition of human recombinant mTOR expressed in mammalian expression system assessed as residual activity at 1 uM
Procedure, shortened: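 Radiometric kinase panel (99 kinases) run at 1 μM inhibitor in duplicate with [γ-33P]ATP, kinase-specific buffer and substrate at room temperature. The reaction was started with Mg/ATP and stopped with 0.5% phosphoric acid, then spotted on P30 filtermat, washed and scintillation counted. Results are expressed as % remaining activity versus DMSO control.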

Histone deacetylase 3 = Histone deacetylase 3 (Homo sapiens, UniProt O15379); test: Inhibition of recombinant full length HDAC3 (unknown origin) using Ac-peptide-AMC as substrate preincubated for 15 mins followed by substrate addition and measured after 1 hr by fluorescence assay
OCI-AML-3 = test: Antiproliferative activity against human OCI-AML3 cells after 72 hrs by MTT assay; format: functional, cell-based; details: OCI-AML-3, 72 h
MM1.S [12] = test: Cell cycle arrest in human MM1S cells assessed as accumulation at S phase at 1.25 nM after 24 hrs by propidium iodide/RNase staining-based FACS analysis (reference value: 24.49%); format: functional
HCT-116 = test: Antiproliferative activity against human HCT116 cells after 72 hrs by MTT assay; format: functional, cell-based; details: HCT-116, 72 h
MM1.S [13] = test: Induction of apoptosis in human MM1S cells assessed as late apoptotic cells at 160 nM after 48 hrs by Annexin V-FITC/propidium iodide staining-based flow cytometric analysis (reference value: 0.42%); format: functional
MM1.S [14] = test: Cell cycle arrest in human MM1S cells assessed as accumulation at S phase at 5 nM after 24 hrs by propidium iodide/RNase staining-based FACS analysis (reference value: 24.49%); format: functional
MV4-11 [15] = test: Induction of apoptosis in human MV4-11 cells assessed as early apoptotic cells at 40 nM after 48 hrs by Annexin V-FITC/propidium iodide staining-based flow cytometric analysis (reference value: 10.7%); format: functional
MV4-11 [16] = test: Cell cycle arrest in human MV4-11 cells assessed as accumulation at G2/M phase at 2.5 nM after 24 hrs by propidium iodide/RNase staining-based FACS analysis (reference value: 18.79%); format: functional
MM1.S [17] = test: Cell cycle arrest in human MM1S cells assessed as accumulation at G2/M phase at 5 nM after 24 hrs by propidium iodide/RNase staining-based FACS analysis (reference value: 26.29%); format: functional
MM1.S [18] = test: Induction of apoptosis in human MM1S cells assessed as necrotic cells at 320 nM after 48 hrs by Annexin V-FITC/propidium iodide staining-based flow cytometric analysis (reference value: 0.32%); format: functional
MV4-11 [19] = test: Induction of apoptosis in human MV4-11 cells assessed as early apoptotic cells at 320 nM after 48 hrs by Annexin V-FITC/propidium iodide staining-based flow cytometric analysis (reference value: 10.7%); format: functional
Histone deacetylase 4 = Histone deacetylase 4 (Homo sapiens, UniProt P56524); test: Inhibition of recombinant full length human HDAC4 expressed in baculovirus infected sf9 cells using Ac-peptide-AMC as substrate preincubated for 15 mins followed by substrate addition and measured after 1 hr by fluorescence assay
MM1.S [20] = test: Induction of apoptosis in human MM1S cells assessed as early apoptotic cells at 160 nM after 48 hrs by Annexin V-FITC/propidium iodide staining-based flow cytometric analysis (reference value: 0.38%); format: functional
Histone deacetylase 2 = Histone deacetylase 2 (Homo sapiens, UniProt Q92769); test: Inhibition of recombinant full length human HDAC2 expressed in baculovirus expression system using Ac-peptide-AMC as substrate preincubated for 15 mins followed by substrate addition and measured after 1 hr by fluorescence assay
MV4-11 [21] = test: Induction of apoptosis in human MV4-11 cells assessed as late apoptotic cells at 40 nM after 48 hrs by Annexin V-FITC/propidium iodide staining-based flow cytometric analysis (reference value: 5.03%); format: functional
MV4-11 [22] = test: Cell cycle arrest in human MV4-11 cells assessed as accumulation at G0/G1 phase at 5 nM after 24 hrs by propidium iodide/RNase staining-based FACS analysis (reference value: 44.79%); format: functional
[23] = Toxicity against NOD/SCID mouse xenografted with human MV4-11 cells assessed as mouse survival at 10 mg/kg, iv administered every 2 days for 6 days; format: organism-based; details: in vivo; procedure, shortened: as §1

Histone deacetylase 4, sequence (P56524 whole entry): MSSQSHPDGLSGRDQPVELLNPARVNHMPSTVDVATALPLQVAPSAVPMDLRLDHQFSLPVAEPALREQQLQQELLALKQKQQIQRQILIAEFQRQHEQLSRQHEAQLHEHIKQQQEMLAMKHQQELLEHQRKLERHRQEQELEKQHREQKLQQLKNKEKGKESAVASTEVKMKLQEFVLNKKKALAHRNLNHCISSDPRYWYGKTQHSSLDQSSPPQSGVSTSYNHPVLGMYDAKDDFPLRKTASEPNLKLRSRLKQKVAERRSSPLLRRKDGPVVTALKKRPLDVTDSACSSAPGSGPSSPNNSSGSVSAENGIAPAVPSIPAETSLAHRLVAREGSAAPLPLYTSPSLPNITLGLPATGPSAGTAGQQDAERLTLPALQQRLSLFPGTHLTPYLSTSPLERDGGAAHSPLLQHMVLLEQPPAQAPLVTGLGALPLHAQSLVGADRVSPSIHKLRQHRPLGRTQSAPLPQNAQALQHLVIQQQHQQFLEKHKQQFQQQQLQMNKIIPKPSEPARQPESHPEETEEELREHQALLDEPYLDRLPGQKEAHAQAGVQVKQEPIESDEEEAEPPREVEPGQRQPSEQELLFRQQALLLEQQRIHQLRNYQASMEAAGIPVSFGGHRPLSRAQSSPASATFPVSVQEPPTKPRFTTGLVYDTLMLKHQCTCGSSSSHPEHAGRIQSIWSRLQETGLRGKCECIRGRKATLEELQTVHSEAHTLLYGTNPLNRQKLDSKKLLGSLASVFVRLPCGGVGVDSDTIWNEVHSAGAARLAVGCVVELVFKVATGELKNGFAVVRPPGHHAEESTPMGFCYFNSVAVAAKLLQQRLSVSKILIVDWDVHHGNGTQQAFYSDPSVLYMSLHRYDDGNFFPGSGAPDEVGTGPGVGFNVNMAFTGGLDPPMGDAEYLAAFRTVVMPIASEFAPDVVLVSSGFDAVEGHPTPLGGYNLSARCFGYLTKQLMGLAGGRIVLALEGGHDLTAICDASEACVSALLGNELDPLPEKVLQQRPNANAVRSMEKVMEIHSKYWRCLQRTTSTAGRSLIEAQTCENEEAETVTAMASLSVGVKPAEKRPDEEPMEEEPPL
Histone deacetylase 3, sequence (O15379 whole entry): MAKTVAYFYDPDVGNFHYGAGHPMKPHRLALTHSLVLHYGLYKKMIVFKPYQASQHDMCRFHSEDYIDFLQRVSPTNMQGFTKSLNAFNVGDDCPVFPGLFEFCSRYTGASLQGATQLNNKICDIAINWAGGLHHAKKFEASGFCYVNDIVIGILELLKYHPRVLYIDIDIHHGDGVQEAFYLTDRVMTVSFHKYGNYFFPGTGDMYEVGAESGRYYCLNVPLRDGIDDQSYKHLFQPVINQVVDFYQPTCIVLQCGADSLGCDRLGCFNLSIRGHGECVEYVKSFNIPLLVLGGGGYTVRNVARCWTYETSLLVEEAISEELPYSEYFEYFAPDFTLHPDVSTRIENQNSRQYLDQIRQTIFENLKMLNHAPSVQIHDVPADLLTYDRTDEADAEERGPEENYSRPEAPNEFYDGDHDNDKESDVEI
Histone deacetylase 2, sequence (Q92769 whole entry): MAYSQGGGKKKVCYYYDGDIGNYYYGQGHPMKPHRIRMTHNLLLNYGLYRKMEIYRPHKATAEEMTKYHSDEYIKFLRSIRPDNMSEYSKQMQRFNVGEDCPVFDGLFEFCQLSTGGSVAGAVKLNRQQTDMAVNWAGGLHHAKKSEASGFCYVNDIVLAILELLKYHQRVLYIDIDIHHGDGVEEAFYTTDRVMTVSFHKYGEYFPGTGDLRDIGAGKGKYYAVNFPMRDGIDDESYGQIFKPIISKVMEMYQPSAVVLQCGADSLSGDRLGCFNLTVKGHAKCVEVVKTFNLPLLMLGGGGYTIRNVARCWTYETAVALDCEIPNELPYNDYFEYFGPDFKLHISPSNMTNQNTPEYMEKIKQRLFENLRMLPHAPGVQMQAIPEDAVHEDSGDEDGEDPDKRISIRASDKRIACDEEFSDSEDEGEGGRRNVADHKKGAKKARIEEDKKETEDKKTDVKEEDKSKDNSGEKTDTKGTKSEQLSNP

Structure (SMILES): C[C@@H]1CN(C(=O)Nc2ccc(-c3nc(N4CCOCC4)c4cnn(CCCCCCC(=O)NO)c4n3)cc2)CCO1
- Activity (MV4-11 [1]): 11.11%
- Activity (MM1.S [2]): 3.09%
- viability at 0.04 µM (MV4-11 [3]): 2.99%
- viability at 0.32 µM (MV4-11 [4]): 2.57%
- Activity (MM1.S [5]): 7.95%
- Activity (MV4-11 [6]): 2.84%
- inhibition [7]: 28.3%
- viability at 0.08 µM (MV4-11 [8]): 4.09%
- Activity [9]: Non-Toxic
- Activity (MM1.S [10]): 62%
- inhibition [11]: Active
- IC50 (Histone deacetylase 3): 1.47 nM
- IC50 (OCI-AML-3): 9.98 nM
- Activity (MM1.S [12]): 22.05%
- IC50 (HCT-116): 17.2 nM
- Activity (MM1.S [13]): 63.3%
- Activity (MM1.S [14]): 17.65%
- Activity (MV4-11 [15]): 37.4%
- Activity (MV4-11 [16]): 18.2%
- Activity (MM1.S [17]): 24.4%
- Activity (MM1.S [18]): 2.2%
- Activity (MV4-11 [19]): 27.5%
- IC50 (Histone deacetylase 4): > 1000 nM
- Activity (MM1.S [20]): 19.6%
- IC50 (Histone deacetylase 2): 0.61 nM
- Activity (MV4-11 [21]): 57.6%
- Activity (MV4-11 [22]): 64.69%
- Activity [23]: Non-Toxic
